# T1: D14 (Oryza sativa subsp. japonica, UniProt Q10QA5)
# T1 sequence (Q10QA5 52-318): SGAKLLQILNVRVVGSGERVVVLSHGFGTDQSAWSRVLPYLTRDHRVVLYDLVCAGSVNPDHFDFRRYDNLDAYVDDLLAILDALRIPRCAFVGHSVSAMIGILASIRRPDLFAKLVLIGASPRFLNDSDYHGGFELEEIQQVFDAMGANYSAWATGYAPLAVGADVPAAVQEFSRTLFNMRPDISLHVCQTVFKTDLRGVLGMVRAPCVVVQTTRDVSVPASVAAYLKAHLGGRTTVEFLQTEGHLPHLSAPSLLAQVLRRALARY
# B1: D53: Full length D53 (O. sativa), expressed as a GST fusion protein (protein)
# chain: MPTPVAAARQCLSPAAVPALDAAVASSRRRAHAQTTSLHLISSLLAPPAPPLLRDALARARSAAYSPRVQLKALDLCFAVSLDRLPSVSASSSSSGAADEPPVSNSLMAAIKRSQANQRRNPDTFHFYHQAATAQTPAAVKVELSHLVLAILDDPVVSRVFAEAGFRSGDIKLAILRPAPPMPLLGRLPTRTRPPPLFLCSFAAADDADVPSPAGNLAGAGEENCRRIAEILSRGRNPMLVGVGAASAADDFAAASPYRIIHVDPNTIDRSDLGVAAAMASATSGLIISIGDLKQLVPDEDAEAQEKGRRVVAEVTRVLETHSKVGRVWVMGWSATYETYLAFLSKFPLVDKDWDLQLLPITAVHAAATAGPAAAAAGLMPPATTVAAFSKPAASLMDSFVPFGGFLCDNYEENSLTANSCPQALRCQQCNDKYEQEVATIISASGITAEDHHQGGLPSLLQNGSMMGPNNGFDPVKARDDRMVLNSKILNLRKKWNEYCLRLHQDHQRINRDPYKPFPRYIGVPTDKERSANSSKGSESVGVQKDVIKPCAVSAVHSSSTARPISSPSVTNKRNEDLVLNLQARHSKSDENLQERGMQSQHGTLSNVDNPDDHVSPSSAAPVETDLVLGTPRECSSKGSSSTCSKRVEDSERSVHLVPKKVDDLNLKHPQLSVQPNSCSWSSINVGKTSHSTLHSVASGGFSAFGQWQKRSPLAAQNSDLSNYKLLVERLFKVVGRQEEALSAICESIVRCRSTESRRGPNRNDIWLCFHGSDSMAKKRIAVALAELMHGSKDNLIYLDLNLQDWDDSSFRGKTGIDCIVEQLSKKRQSVLFLDNIDRADCLVQDSLSDAIKSGRFQDMRGKVVDINDSIVVLSRSMIQGSKNGLEEGLSFSEEKILATRGHRLKILVEPGRAITSGCPSGKVVVSPRHFLTKIQASLCSGSISKRKLSISDDQEKLQESPSSSKRLHRTSSVPFDLNLPVDEDEPLDADDDSSSHENSYGNTEKSIDALLHSVDGSINFKPFDFDKLADDMLQEFSNILRKNLGSECMLEIDVGAMEQILAAAWKSEEDRKPVPTWLEQVFARSLDELKLKRKHVSSSTLRLVACEDTVPAVKGDGLGVLLPPRIILDC
# modifications: left off: GST, end not stated, kept
# B2: D53 D2 domain: D53 D2 domain (D53-D2, 718–1,131) (protein)
# chain: NSDLSNYKLLVERLFKVVGRQEEALSAICESIVRCRSTESRRGPNRNDIWLCFHGSDSMAKKRIAVALAELMHGSKDNLIYLDLNLQDWDDSSFRGKTGIDCIVEQLSKKRQSVLFLDNIDRADCLVQDSLSDAIKSGRFQDMRGKVVDINDSIVVLSRSMIQGSKNGLEEGLSFSEEKILATRGHRLKILVEPGRAITSGCPSGKVVVSPRHFLTKIQASLCSGSISKRKLSISDDQEKLQESPSSSKRLHRTSSVPFDLNLPVDEDEPLDADDDSSSHENSYGNTEKSIDALLHSVDGSINFKPFDFDKLADDMLQEFSNILRKNLGSECMLEIDVGAMEQILAAAWKSEEDRKPVPTWLEQVFARSLDELKLKRKHVSSSTLRLVACEDTVPAVKGDGLGVLLPPRIILDC
# modifications: left off: GST, end not stated, kept
# B3: C-terminally truncated D3 mutant protein: D3ΔCTH (O. sativa, residues 1–693) co-expressed with ASK1 (protein, UniProt Q5VMP0 1-693, looked up, fragment)
# chain: MAEEEEVEEGRSSSSAILDLPEPLLLHILSFLTDVRSRHRAALACGRMRAAERATRSELSLRGDPRSPGFLFLSHAFRFPALEHLDLSLVSPWGHPLLSSVPPCGGGGGGAPSASSSSGMNVYHPEAISEQNAFIAARLAGCFPAVTSLAVYCRDPTTLANLTPHWQASLRRVKLVRWHQRPPTLPDGADLEPLLETCAALRELDLSEFYCWTEDVVRALTTHPSATAALTHLDLGLAAATDGFKSSELGPIAASCPNLRKLVAPCLFNPRFSDCVGDDALLSLATSCPRLTVLRLSEPFEAAANIQREEAAITVAGLVAFFAALPALEDFTMDLQHNVLEAAPAMEALARRCPRIKFLTLGSFQGLCKASWLHLDGVAVCGGLESLYMKNCQDLTDASLAAIGRGCRRLAKFGIHGCDLVTSAGIRRLAFTLRPTLKEVTVLHCRLLHTAECLTALSPIRDRIESLEINCVWNTTEQPCSVANGTTTECDPEDDELGEVYESAAKKCRYMEFDDLGSWEMLRSLSLWFSAGQLLSPLISAGLDSCPVLEEISIKVEGDCRTCPRPAPRTIFGLSDLAGFPVLAKMKLDLSEAVGYALTAPTGQMDLSLWERFYLHGIESLQTLYELDYWPPQDKDVHHRSLTLPAVGLIQRCVGLRKLFIHGTTHEHFMTFFLSIPNLRDMQLREDYYPAPE
# modifications: co-expressed with ASK1
# Experiments:
# D53-D2 / D14 = test: AlphaScreen assay of D53-D2-D14 interaction; format: binding, O. sativa; settings: DMSO control, mean ± s.d. of biological triplicates
# Method in brief: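 AlphaScreen proximity read. The GST-tagged partner sits on glutathione donor beads and the His-tagged partner on anti-6xHis acceptor beads (5 μg/ml each). Uses 100–500 nM D14 or D53 and 1 μM ASK1-D3 in 50 mM MES pH 6.5, 150 mM NaCl, 1 mM DTT, 0.1 mg/ml BSA. Excitation 680 nm, emission 520–620 nm. Peptide reactions carry matched DMSO; DMSO-only serves as control.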
# D14 [1] = biological target: T1, D14; test: AlphaScreen competition of D3-CTH peptide with His-D3 for binding GST-D14; parameters: species or system O. sativa; settings: 10 μM GR24 (saturating), dose-dependent, 50 mM MES pH 6.5, 150 mM NaCl, 1 mM DTT, 0.1 mg/ml BSA, mean ± s.d. of biological triplicates
# D14 / D53-D2 = test: GST-pulldown of D14 and D53-D2 in the presence of D3-CTH; format: binding, O. sativa; settings: in the presence of GR24, repeated thrice
# Method in brief: (§1)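 GST-tagged bait (~20–40 μg) and His-tagged or untagged prey (~10–25 μg) were incubated with GST beads for 30 min at 4 °C in 40 mM Tris-HCl pH 7, 100 mM NaCl, 2 mM DTT, 0.01% BSA. GR24 was at 20–100 μM with acetone as control. Beads were washed in 250 mM NaCl buffer with 0.01% Tween 20 and eluted with SDS sample buffer or 5 mM glutathione. Read-out: SDS-PAGE with Ponceau or anti-GST/anti-His Western.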
# D14 / D3 = test: AlphaScreen assay of GST-D14 / His-D3 interaction in response to GR24; format: binding, O. sativa; settings: increasing GR24, pH 6.5, mean ± s.d. of biological triplicates
# Method in brief: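 GST-D14 is held on glutathione donor beads and His-D3 (ASK1-D3 complex, 1 μM) on anti-6xHis acceptor beads, both at 5 μg/ml. D14 at 100–500 nM. Buffer is 50 mM MES, 150 mM NaCl, 1 mM DTT, 0.1 mg/ml BSA. GR24 is titrated. Signal is read at 520–620 nm after 680 nm excitation, averaged over three experiments.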
# AtSMXL7-YFP = test: SMXL7-YFP level in tobacco epidermal cells; format: cell-based, Arabidopsis thaliana, expressed in Nicotiana benthamiana; settings: co-expressed with D14-CTH-mCherry; 10 μM GR24, 120 min; n=7 nuclei; p = 4.401×10^−2
# D14-D3-ASK1 = format: binding, O. sativa (ASK1: A. thaliana); settings: for complex formation with D14-D3-ASK1: in the presence of GR24 (100–200 μM)
# Method in brief: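 Purified proteins (20–50 μM) were preincubated for 1 h at 4 °C with 100–200 μM GR24, or with acetone as control, in 20 mM HEPES pH 7.0, 150 mM NaCl, 2 mM DTT. Samples were run on Superdex-200 Increase 10/300 at 0.5 mL/min. Fractions of 0.5 ml were analysed by SDS-PAGE with Coomassie staining; repeated at least three times.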
# D14 [2] = biological target: T1, D14; test: YLG hydrolysis assay; format: biochemical, O. sativa
# Method in brief: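 Recombinant rice D14 (residues 52–318, SUMO tag cleaved) at 1–2 μg, with co-expressed ASK1-D3 complex and D53-D2, plus YLG. Buffer is 50 mM MES pH 6.5, 150 mM NaCl, 1 mM DTT under plate seal. Fluorescence (ex 480/em 520 nm) is read every 10 s over 50–60 min and converted to fluorescein concentration via a standard curve before curve fitting. Repeated at least three times.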
# D14 [3] = biological target: T1, D14; test: Pull-down assay with GST-tagged D53-N, D53-D1 or D53-D2 and His-D14; format: binding, O. sativa; settings: GST-tagged D53 domains, GR24
# Method in brief: as §1
# D53 = D53 stability in a reconstituted cell-free system; format: biochemical, O. sativa (extract: Arabidopsis seedlings); settings: max2–1 seedling extract; 10 μM GR24; 22 °C
molecule,measurement,setting,value
"D3_708–720: 13aa D3 peptide (RFEVQLNSRQIDD; UniProt Q5VMP0 708-720, looked up, fragment)",promotion of D53-D2-D14 interaction,D53-D2 / D14,did not stimulate binding
"D3_693–707: 15aa D3 peptide (ENDLMFTEMRAESWL; UniProt Q5VMP0 693-707, looked up, fragment)",promotion of D53-D2-D14 interaction,D53-D2 / D14,did not stimulate binding
"D3-CTH peptide: 28 amino acids D3-CTH peptide (28aa, D3_693–720), O. sativa (ENDLMFTEMRAESWLRFEVQLNSRQIDD; UniProt Q5VMP0 693-720, looked up, fragment)",competition with D3 for binding D14,D14 [1],able to compete with D3 for binding D14
same,stimulation of D14 and D53-D2 pulling down each other,D14 / D53-D2,able to stimulate D14 and D53-D2 to pull down each other in the presence of GR24
same,promotion of D53-D2-D14 interaction,D53-D2 / D14,elicited the same effect in a dose-dependent manner
CC1=C[C@H](O/C=C2/C(=O)O[C@@H]3c4ccccc4C[C@H]23)OC1=O [GR24],D3-D14 interaction,D14 / D3,GR24-dependent D3-D14 interaction
same,SMXL7 reduction upon GR24 treatment,AtSMXL7-YFP,11.8%
"CCOC(=O)c1ccccc1-c1c2ccc(=O)cc-2oc2cc(OC3C=C(C)C(=O)O3)ccc12 (stereo not shown) [YLG, Yoshimulactone Green, reference compound]","complex assembly among D14, D3-ASK1 and D53-D2","D14-D3-ASK1; Superdex-200, in the presence of YLG","can induce complex assembly among D14, D3-ASK1, and the D53-D2 domain"
B1,effect on D14 inhibited by D3 C-terminal peptide,"D14 [2]; D14 + D3-CTH, initial reaction and slow linear phase",robustly blocked the inhibition of the enzymatic activity of D14 by the D3 C-terminal peptide
same,complex formation with D14-D3-ASK1,D14-D3-ASK1; Superdex-200,can form a stable complex with D14-D3-ASK1 in the presence of GR24
B2,effect on D3-ASK1-arrested D14 kinetics,"D14 [2]; D14 + ASK1-D3, D53-D2 at two concentrations",little change in the enzymatic kinetics
same,complex formation with D14-D3-ASK1,D14-D3-ASK1; Superdex-200,can form a stable complex with D14-D3-ASK1 in the presence of GR24
same,requirement for stable association with D14,"D14-D3-ASK1; Superdex-200, ± ASK1-D3, GR24",stably associated with D14 only in the presence of D3 and GR24
same,binding D14,D14 [3],solely responsible for binding D14 in a GR24-dependent manner
B3,ternary complex with D14 and D53-D2,"D14-D3-ASK1; sizing column, D14-GR24, D53-D2",could neither form a ternary complex with D14 and D53-D2 on a sizing column
same,restoration of D53-degrading activity of max2–1 extracts,D53,nor restore the D53 degradation activity of the max2–1 extracts

# From article PMC6265067 (Nature, 2018)
